Results from ChEMBL document CHEMBL1140747, “Discovery of potent and selective dipeptidyl peptidase IV inhibitors derived from beta-aminoamides bearing subsituted triazolopiperazines” (J Med Chem, 2008).

What was measured:
Prolyl endopeptidase FAP = target: T1, Prolyl endopeptidase FAP (Homo sapiens, UniProt Q12884); test: Inhibition of FAP
T1 sequence (Q12884 whole entry): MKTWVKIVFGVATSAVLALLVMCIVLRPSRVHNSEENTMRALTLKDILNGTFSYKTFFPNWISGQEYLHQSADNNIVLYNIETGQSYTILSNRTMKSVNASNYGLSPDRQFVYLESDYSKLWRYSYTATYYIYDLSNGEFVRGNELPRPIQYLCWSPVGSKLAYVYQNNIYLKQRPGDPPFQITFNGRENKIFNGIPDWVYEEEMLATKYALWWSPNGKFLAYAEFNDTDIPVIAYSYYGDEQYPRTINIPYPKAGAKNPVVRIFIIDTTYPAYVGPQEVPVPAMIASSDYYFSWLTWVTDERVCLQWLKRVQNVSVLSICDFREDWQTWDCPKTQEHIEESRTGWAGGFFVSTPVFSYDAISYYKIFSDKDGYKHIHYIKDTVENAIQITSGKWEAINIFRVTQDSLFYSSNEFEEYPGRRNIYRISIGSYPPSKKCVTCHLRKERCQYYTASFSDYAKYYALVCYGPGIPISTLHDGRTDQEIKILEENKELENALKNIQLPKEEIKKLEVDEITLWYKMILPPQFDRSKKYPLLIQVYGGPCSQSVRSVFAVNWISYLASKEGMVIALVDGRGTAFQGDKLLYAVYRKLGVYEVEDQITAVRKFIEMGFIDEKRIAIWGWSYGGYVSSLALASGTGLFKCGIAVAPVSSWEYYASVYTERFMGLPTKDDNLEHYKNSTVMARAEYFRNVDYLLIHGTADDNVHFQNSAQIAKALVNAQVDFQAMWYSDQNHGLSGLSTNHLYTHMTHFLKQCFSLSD

Dipeptidyl peptidase 4 [1] = target: Dipeptidyl peptidase 4 (Homo sapiens, UniProt P27487)
Xaa-Pro dipeptidase = target: T2, Xaa-Pro dipeptidase (Homo sapiens, UniProt P12955); test: Inhibition of prolidase
T2 sequence (P12955 whole entry): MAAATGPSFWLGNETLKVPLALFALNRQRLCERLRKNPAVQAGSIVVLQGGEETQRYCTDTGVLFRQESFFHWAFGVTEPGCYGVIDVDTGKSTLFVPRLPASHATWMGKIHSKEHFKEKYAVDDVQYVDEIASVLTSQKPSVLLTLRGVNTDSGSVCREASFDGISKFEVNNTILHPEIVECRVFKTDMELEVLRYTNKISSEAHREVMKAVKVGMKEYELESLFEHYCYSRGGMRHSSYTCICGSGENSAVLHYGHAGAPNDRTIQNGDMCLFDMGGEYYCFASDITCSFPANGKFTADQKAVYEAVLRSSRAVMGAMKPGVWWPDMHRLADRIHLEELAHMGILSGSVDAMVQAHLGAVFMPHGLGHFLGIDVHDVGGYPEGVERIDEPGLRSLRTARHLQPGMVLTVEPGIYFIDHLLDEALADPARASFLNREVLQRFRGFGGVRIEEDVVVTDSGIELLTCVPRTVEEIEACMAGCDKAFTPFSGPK

Dipeptidyl peptidase 2 = Dipeptidyl peptidase 2 (Homo sapiens, UniProt Q9UHL4); test: Inhibition of QPP
Dipeptidyl peptidase 9 = Dipeptidyl peptidase 9 (Homo sapiens, UniProt Q86TI2); test: Inhibition of DPP9
[2] = (§1) Oral bioavailability in rat at 2 mg/kg; type: ADME, organism-based; details: in vivo
[3] = Half life in rat at 1 mg/kg, iv and 2 mg/kg, po; type: ADME, organism-based; details: in vivo
[4] = Oral bioavailability in mouse; type: ADME, organism-based; details: in vivo
Dipeptidyl peptidase 8 = Dipeptidyl peptidase 8 (Homo sapiens, UniProt Q6V1X1); test: Inhibition of DPP8
[5] = Cmax in rat at 2 mg/kg, po; type: ADME, organism-based; set-up: dose 2 mg/kg, route oral; details: in vivo
Xaa-Pro aminopeptidase 1 = Xaa-Pro aminopeptidase 1 (Homo sapiens, UniProt Q9NQW7); test: Inhibition of amino peptidase P
[6] = Plasma clearance in rat at 1 mg/kg, iv and 2 mg/kg, po; type: ADME, organism-based
[7] = Oral bioavailability in Zucker fa/fa rat; type: ADME, organism-based; details: in vivo
Rattus norvegicus = test: as §1; type: ADME, organism-based; details: in vivo
Mus musculus [8] = test: Reduction of dextrose induced blood glucose excursion in mouse at 0.1 mg/kg; type: functional; set-up: scale not given: the % may be the effect or the level left
In short: (§2)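 Lean mice received a single oral dose of the compound 60 min before an oral dextrose challenge (5 g/kg) in an oral glucose tolerance test. The read-out was the reduction of the dextrose-induced blood glucose excursion. Data are mean ± SEM, n = 7 per group.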

[9] = Cmax in dog at 2 mg/kg, po; type: ADME, organism-based, Canis lupus familiaris; set-up: dose 2 mg/kg, route oral; details: in vivo
[10] = Half life in dog at 1 mg/kg, iv and 2 mg/kg, po; type: ADME, organism-based, Canis lupus familiaris; details: in vivo
[11] = Cmax in monkey at 2 mg/kg, po; type: ADME, organism-based, Macaca mulatta; set-up: dose 2 mg/kg, route oral; details: rhesus monkey, in vivo
[12] = Oral bioavailability in dog at 2 mg/kg; type: ADME, organism-based, Canis lupus familiaris; details: in vivo
Plasma = test: Drug level in mouse plasma at 1 mg/kg; type: ADME, organism-based; set-up: dose 1 mg/kg; details: in vivo
In short: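 Lean mice, oral OGTT: single oral dose given 60 min before an oral dextrose challenge (5 g/kg). Plasma was sampled 20 min after dextrose for compound concentration, alongside plasma DPP-4 activity and active GLP-1. Values are mean ± SEM, n = 7 per group.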

[13] = Plasma clearance in monkey at 1 mg/kg, iv and 2 mg/kg, po; type: ADME, organism-based, Macaca mulatta; details: rhesus monkey
[14] = Half life in monkey at 1 mg/kg, iv and 2 mg/kg, po; type: ADME, organism-based, Macaca mulatta; details: rhesus monkey, in vivo
Mus musculus [15] = test: Reduction of dextrose induced blood glucose excursion in mouse at 1 mg/kg; type: functional; set-up: scale not given: the % may be the effect or the level left; in short: as §2
[16] = Oral bioavailability in monkey at 2 mg/kg; type: ADME, organism-based, Macaca mulatta; details: rhesus monkey, in vivo
[17] = Plasma clearance in dog at 1 mg/kg, iv and 2 mg/kg, po; type: ADME, organism-based, Canis lupus familiaris
Dipeptidyl peptidase 4 [18] = target: Dipeptidyl peptidase 4 (Mus musculus, UniProt P28843); test: Inhibition of mouse DPP4
Chain of Dipeptidyl peptidase 4 (Mus musculus, UniProt P28843) (P28843 whole entry): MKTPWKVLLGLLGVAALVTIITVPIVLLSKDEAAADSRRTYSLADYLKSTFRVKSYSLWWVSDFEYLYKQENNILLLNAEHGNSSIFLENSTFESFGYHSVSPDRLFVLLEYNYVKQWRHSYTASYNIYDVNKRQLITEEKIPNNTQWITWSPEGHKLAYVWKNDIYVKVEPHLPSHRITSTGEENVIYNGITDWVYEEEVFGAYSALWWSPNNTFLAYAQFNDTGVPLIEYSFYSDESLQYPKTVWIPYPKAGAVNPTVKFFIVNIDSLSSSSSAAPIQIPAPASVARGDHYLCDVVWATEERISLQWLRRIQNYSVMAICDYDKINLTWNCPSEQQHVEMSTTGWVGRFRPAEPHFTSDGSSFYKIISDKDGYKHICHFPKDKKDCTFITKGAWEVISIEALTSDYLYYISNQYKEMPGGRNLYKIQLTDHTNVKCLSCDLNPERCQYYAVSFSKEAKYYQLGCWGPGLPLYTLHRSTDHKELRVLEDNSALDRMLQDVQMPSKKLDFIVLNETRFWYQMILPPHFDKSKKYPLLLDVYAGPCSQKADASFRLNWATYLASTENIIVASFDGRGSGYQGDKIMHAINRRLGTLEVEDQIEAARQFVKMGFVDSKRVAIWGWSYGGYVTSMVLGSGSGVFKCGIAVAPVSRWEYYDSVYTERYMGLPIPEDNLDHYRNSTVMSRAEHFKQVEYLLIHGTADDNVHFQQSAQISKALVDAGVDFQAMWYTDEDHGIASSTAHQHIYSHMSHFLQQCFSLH

Chain of Dipeptidyl peptidase 8 (Q6V1X1 whole entry): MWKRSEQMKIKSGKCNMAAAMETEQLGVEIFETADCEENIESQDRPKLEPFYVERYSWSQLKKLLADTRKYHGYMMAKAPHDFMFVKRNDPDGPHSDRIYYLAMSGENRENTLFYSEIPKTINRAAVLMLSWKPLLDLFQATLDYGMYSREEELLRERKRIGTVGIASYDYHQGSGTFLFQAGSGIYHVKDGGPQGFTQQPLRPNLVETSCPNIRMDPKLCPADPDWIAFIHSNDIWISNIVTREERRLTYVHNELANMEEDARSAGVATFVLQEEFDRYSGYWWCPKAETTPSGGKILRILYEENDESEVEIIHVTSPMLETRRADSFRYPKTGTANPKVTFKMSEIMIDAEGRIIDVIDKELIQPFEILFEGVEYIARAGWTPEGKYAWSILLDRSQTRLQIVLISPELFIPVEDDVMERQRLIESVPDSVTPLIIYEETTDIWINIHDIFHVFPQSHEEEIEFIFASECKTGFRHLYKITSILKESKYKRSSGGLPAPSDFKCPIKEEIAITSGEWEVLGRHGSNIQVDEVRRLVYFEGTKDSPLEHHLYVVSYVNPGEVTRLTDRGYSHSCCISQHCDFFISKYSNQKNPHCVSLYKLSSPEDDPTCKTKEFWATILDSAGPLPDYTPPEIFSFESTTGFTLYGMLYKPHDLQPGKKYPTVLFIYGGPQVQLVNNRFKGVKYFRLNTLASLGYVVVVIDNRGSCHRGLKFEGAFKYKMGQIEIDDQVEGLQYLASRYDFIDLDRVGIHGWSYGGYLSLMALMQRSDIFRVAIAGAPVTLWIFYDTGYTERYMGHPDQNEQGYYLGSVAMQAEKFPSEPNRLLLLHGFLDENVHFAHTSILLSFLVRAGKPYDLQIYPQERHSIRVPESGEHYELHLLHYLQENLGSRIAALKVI
Chain of Xaa-Pro aminopeptidase 1 (Q9NQW7 whole entry): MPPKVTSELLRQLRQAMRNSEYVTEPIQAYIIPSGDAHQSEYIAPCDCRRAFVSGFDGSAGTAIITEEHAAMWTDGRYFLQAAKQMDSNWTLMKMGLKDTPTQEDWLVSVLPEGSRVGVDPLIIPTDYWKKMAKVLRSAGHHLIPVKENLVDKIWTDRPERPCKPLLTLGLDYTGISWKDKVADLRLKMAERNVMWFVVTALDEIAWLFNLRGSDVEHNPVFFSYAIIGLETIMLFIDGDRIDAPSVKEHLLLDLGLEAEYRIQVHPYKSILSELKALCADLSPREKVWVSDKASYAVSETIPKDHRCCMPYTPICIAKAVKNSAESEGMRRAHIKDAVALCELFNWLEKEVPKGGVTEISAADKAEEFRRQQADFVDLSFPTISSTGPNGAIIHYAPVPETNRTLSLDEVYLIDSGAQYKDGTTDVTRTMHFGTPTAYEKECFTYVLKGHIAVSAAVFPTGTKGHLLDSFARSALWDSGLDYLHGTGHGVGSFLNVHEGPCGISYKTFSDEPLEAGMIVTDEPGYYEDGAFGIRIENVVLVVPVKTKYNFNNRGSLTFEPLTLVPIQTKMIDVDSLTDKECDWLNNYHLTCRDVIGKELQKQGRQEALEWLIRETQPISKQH
Chain of Dipeptidyl peptidase 4 (Homo sapiens, UniProt P27487) (P27487 whole entry): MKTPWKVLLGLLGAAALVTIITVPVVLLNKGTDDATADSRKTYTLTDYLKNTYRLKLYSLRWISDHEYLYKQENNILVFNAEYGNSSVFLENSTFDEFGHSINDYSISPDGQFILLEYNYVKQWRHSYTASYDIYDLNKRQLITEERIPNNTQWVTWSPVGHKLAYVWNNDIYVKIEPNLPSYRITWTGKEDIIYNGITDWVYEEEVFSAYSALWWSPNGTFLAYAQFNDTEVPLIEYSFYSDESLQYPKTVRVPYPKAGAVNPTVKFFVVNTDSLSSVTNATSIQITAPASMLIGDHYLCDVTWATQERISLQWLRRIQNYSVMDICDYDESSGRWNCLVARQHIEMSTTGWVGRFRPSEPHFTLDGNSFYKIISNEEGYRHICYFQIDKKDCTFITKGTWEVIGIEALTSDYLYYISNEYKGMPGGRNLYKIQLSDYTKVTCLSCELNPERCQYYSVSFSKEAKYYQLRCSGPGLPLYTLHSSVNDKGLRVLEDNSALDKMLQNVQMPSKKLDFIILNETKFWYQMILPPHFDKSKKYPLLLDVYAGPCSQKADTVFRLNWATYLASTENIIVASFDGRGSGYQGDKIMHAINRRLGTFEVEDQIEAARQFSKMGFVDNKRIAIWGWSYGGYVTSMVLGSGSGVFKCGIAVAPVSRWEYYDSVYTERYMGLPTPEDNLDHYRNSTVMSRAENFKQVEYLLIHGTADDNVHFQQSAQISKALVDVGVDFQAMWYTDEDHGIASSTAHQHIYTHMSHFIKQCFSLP
Chain of Dipeptidyl peptidase 9 (Q86TI2 whole entry): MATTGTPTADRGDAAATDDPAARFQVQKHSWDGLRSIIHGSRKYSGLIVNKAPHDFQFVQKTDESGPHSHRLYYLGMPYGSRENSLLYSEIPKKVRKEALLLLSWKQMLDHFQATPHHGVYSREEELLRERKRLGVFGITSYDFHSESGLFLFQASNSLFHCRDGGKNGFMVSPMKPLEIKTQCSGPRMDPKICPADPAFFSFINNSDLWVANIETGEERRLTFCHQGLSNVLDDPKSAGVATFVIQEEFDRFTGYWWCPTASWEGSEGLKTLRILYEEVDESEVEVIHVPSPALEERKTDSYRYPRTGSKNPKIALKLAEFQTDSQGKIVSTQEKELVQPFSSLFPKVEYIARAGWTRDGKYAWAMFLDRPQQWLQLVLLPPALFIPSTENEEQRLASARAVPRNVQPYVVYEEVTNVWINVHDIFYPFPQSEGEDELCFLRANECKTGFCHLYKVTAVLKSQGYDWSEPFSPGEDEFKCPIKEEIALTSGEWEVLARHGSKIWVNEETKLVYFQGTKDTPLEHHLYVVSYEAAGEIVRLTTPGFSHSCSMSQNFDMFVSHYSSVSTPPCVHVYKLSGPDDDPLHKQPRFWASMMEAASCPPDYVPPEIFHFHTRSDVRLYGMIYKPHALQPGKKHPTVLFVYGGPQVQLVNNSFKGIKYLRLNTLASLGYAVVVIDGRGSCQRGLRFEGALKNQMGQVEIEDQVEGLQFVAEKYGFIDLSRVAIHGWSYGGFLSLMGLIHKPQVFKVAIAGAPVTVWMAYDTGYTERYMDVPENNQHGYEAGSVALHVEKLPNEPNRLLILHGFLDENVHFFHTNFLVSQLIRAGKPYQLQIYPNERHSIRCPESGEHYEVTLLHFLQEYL

Compound	IC50 (Prolyl endopeptidase FAP) [µM]	IC50 (Dipeptidyl peptidase 4 [1]) [µM]	IC50 (Xaa-Pro dipeptidase) [µM]	IC50 (Dipeptidyl peptidase 2) [µM]	IC50 (Dipeptidyl peptidase 9) [µM]	bioavailability [2] [%]	half-life [3] [h]	IC50 (Dipeptidyl peptidase 8) [µM]	Cmax [5] [nM]	IC50 (Xaa-Pro aminopeptidase 1) [µM]	clearance [6] [mL/min/kg]	further results
Cl.N[C@@H](CC(=O)N1CCn2c(nnc2C(F)(F)F)[C@H]1Cc1ccc(F)cc1)Cc1cc(F)c(F)cc1F (mixture of isomers)	> 10	0.00018	> 10	33	20	76	1.5	0.332	360	> 10	29	bioavailability [4]: 6%; bioavailability [7]: 100%
C[C@@H]1CN(C(=O)C[C@H](N)Cc2cc(F)c(F)cc2F)Cc2ccc(C(F)(F)F)n21.Cl	> 10	0.014	> 10	> 100	53	35	1.9	33		> 10	154	
Cl.N[C@@H](CC(=O)N1CCn2c(nnc2C(F)(F)F)C1)Cc1cc(F)c(F)cc1F			> 10				1.7			> 10	60	F (Rattus norvegicus): 76%
Cl.N[C@@H](CC(=O)N1CCn2c(nnc2C(F)(F)F)C1Cc1ccccn1)Cc1cc(F)c(F)cc1F (stereo in doubt; 49b)	> 10	0.0004	> 10	> 100	> 100	9	1.9	5	16	> 10	94	
C[C@@H]1c2nnc(C(F)(F)F)n2CCN1C(=O)C[C@H](N)Cc1cc(F)c(F)cc1F.Cl	> 10	0.0043	> 10	> 100	> 100	57	2.4	17	133	> 10	54	Activity (Mus musculus [8]): 34%; Cmax [9]: 756 nM; half-life [10]: 8.8 h; Cmax [11]: 410 nM; bioavailability [12]: 91%; concentration (Plasma): 190 nM; clearance [13]: 29 mL/min/kg; half-life [14]: 6 h; Activity (Mus musculus [15]): 55%; bioavailability [16]: 85%; clearance [17]: 7.8 mL/min/kg; IC50 (Dipeptidyl peptidase 4 [18]): 0.011 µM
Cl.N[C@@H](CC(=O)N1CCn2c(nnc2C(F)(F)F)C1C(O)c1ccc(F)cc1)Cc1cc(F)c(F)cc1F (stereo in doubt; 47b)	> 10	0.00032	> 10	36	89	8	2.6	0.326	20	> 10	63	
C[C@@H]1c2nnc(C(F)(F)F)n2[C@H](C)CN1C(=O)C[C@H](N)Cc1cc(F)c(F)cc1F.Cl	> 10	0.012	> 10	> 100	52	45	2.1	70	92	> 10	85	
CN(C)C(=O)CC1c2nnc(C(F)(F)F)n2CCN1C(=O)C[C@H](N)Cc1cc(F)c(F)cc1F.Cl (stereo in doubt; 41b)	> 10	0.0028	> 10	> 100	> 100	9	2.7	30	4	> 10	87	
C=CCC1c2nnc(C(F)(F)F)n2CCN1C(=O)C[C@H](N)Cc1cc(F)c(F)cc1F (stereo in doubt; 40b)	> 10	0.032	> 10	62	> 100			72		> 10		
CC1(C)c2nnc(C(F)(F)F)n2CCN1C(=O)C[C@H](N)Cc1cc(F)c(F)cc1F	> 10	0.175	> 10	23	20			6		> 10		
Cl.N[C@@H](CC(=O)N1CCn2c(nnc2C(F)(F)F)C1Cc1cc(C(F)(F)F)cc(C(F)(F)F)c1)Cc1cc(F)c(F)cc1F (stereo in doubt; 48b)	> 10	0.0063	> 10	> 100	> 100	19	4.1	> 100	42	> 10	50	
Cl.N[C@@H](CC(=O)N1CCn2c(nnc2C(F)(F)F)C1Cc1ccccc1F)Cc1cc(F)c(F)cc1F (stereo in doubt; 45b)	> 10	0.00046	> 10	47	39	26	1.4	1.1	64	> 10	74	
C[C@H]1CN(C(=O)C[C@H](N)Cc2cc(F)c(F)cc2F)Cc2ccc(C(F)(F)F)n21	> 10	0.023	> 10	> 100	23			23		> 10		
